≈ marks a conversion by molar mass, not a printed value.

The test system of this experiment is Mycobacterium tuberculosis. As to the kind of experiment: Antitubercular activity against Mycobacterium bovis BCG after 7 days by alamar blue assay. The class given is functional. Particulars: variant bovis BCG, 168 h. In short, it runs like this: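 Frozen BCG stock thawed, lightly sonicated, diluted in Dubos broth/OADC to 4 × 10^4 bacteria/well; compounds at varied concentrations in PBS/2.5-5% DMSO, 37 °C for 7 days, then Alamar Blue 24 h. Ethambutol control; triplicate.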
Background: Alamar Blue is a resazurin reagent that responds to reducing activity.
In the case of `CNC1=C(SC)C(=O)c2ncccc2C1=O`, the MIC – broadly, the lowest concentration found to suppress growth – stood at 12.5 µg/mL (≈ 53.4 µM).

In turn, `CSC1=C(SC)C(=O)c2ncccc2C1=O` registered an MIC of 6.3 µg/mL (≈ 25.1 µM).

`CNC1=C([S+](C)[O-])C(=O)c2ncccc2C1=O` (stereo unspecified): 25 µg/mL (≈ 99.9 µM) was the least that counted as inhibitory (MIC).

Regarding `Cc1ccc(S(=O)(=O)C2=C(S(=O)(=O)c3ccc(C)cc3)C(=O)c3ncccc3C2=O)cc1`, the MIC was 6.3 µg/mL (≈ 13.5 µM).

Molecule `O=C1c2cccnc2C(=O)C2SCCNC12` (stereo unspecified) registered an MIC of 6.3 µg/mL (≈ 26.9 µM).

Consider `Cc1ccc2c(n1)C(=O)C(Cl)=C(NCCBr)C2=O`, for which the MIC came to 12.5 µg/mL (≈ 37.9 µM).

`CSC1=C(N)C(=O)c2cccnc2C1=O`: the MIC was 6.3 µg/mL (≈ 28.6 µM).

Consider `Cc1ccc2c(n1)C(=O)C(Cl)=C(Cl)C2=O`, for which the minimum inhibitory concentration (MIC) came out at 6.3 µg/mL (≈ 26 µM).

On to `O=C1C2=C(NCCS2)C(=O)c2ncccc21`, for which the lowest concentration to inhibit growth (MIC) was 6.3 µg/mL (≈ 27.1 µM).

With `CNC1=C(Cl)C(=O)c2cccnc2C1=O`, the minimal inhibitory concentration (MIC) came to 12.5 µg/mL (≈ 56.1 µM).

In turn, `Cc1ccc(S(=O)(=O)C2=C(Cl)C(=O)c3ncccc3C2=O)cc1` came in with a minimal inhibitory concentration (MIC) greater than 50 µg/mL.

The molecule `Oc1c(Sc2ccccc2)c(Sc2ccccc2)c(O)c2ncccc12` yielded an MIC of 25 µg/mL (≈ 66.2 µM).

As to `CNC1=C(SC)C(=O)c2cccnc2C1=O`, the MIC is greater than 50 µg/mL.

With `O=C1C(Sc2ccccc2)=C(Sc2ccccc2)C(=O)c2ncccc21`, the MIC was greater than 50 µg/mL.

As for `CS(=O)(=O)C1=C(N)C(=O)c2cccnc2C1=O`, the MIC is 25 µg/mL (≈ 99.1 µM).

As to `O=C1C(Cl)=C(NCCCl)C(=O)c2ncccc21`, the lowest concentration to inhibit growth (MIC) was 12.5 µg/mL (≈ 46.1 µM).

In the case of `Cc1ccc2c(n1)C(=O)C(NCCBr)=C(Cl)C2=O`, the MIC was found to be 12.5 µg/mL (≈ 37.9 µM).

For the molecule `CNC1=C(Cl)C(=O)c2ncccc2C1=O`, the MIC was determined as 12.5 µg/mL (≈ 56.1 µM).

Consider `CNC1=C(Sc2ccccc2)C(=O)c2cccnc2C1=O`, for which the lowest concentration to inhibit growth (MIC) was 12.5 µg/mL (≈ 42.2 µM).

As for `C[S+]([O-])C1=C(N)C(=O)c2cccnc2C1=O` (stereo unspecified), it took 1.56 µg/mL (≈ 6.6 µM) to inhibit growth (MIC).

`O=C1C(NCCCl)=C(Cl)C(=O)c2ncccc21` yielded an MIC of 6.3 µg/mL (≈ 23.2 µM).

`O=C1C(NC(c2ccccc2)c2ccccc2)=C(Cl)C(=O)c2ncccc21`: it took 6.3 µg/mL (≈ 16.8 µM) to inhibit growth (MIC).

Consider `O=C1C(NCCBr)=C(Cl)C(=O)c2ncccc21`, for which inhibition of growth (MIC) required 3.13 µg/mL (≈ 9.92 µM).

In the case of `O=C1C(Cl)=C(NCCBr)C(=O)c2ncccc21`, 6.3 µg/mL (≈ 20 µM) was the least that counted as inhibitory (MIC).

`CNC1=C([S+](C)[O-])C(=O)c2cccnc2C1=O` (stereo unspecified) returned an MIC greater than 50 µg/mL.

Regarding `CNC1=C(Sc2ccccc2)C(=O)c2ncccc2C1=O`, the MIC is 12.5 µg/mL (≈ 42.2 µM).

These data come from ChEMBL document CHEMBL1157933, “The anti-cancer, anti-inflammatory and tuberculostatic activities of a series of 6,7-substituted-5,8-quinolinequinones” (Bioorg Med Chem, 2010).
